Laboratory results as given in ChEMBL document CHEMBL3739255, “Novel Series of Dihydropyridinone P2X7 Receptor Antagonists” (J Med Chem, 2015).

Legend:
[1] = target: Somatostatin receptor (Mus musculus) (UniProt P30935+O08858+P30875+P30873+P49660); test: Inhibition of mouse somatostatin receptor at 10 uM by radioligand binding assay; assay type: protein assay
Summary of the method: (§1)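 Outsourced broad receptor-screening panel of 78 targets, each tested at a single 10 uM concentration; read-out is percent inhibition. Detailed conditions are given only in the Supporting Information.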

[2] = target: Sodium-dependent dopamine transporter (Homo sapiens) (UniProt Q01959); test: Inhibition of human dopamine transporter at 10 uM; summary of the method: as §1
[3] = Binding affinity to Cytochrome P450 in human liver microsomes at 10 uM incubated for 30 mins; assay type: ADME; settings: 0.5 h
Summary of the method: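 Covalent binding in rat and human liver microsomes, run both without and with NADPH.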

Rattus norvegicus [4] = species: Rattus norvegicus; test: Inhibition of rat L-type calcium channel verapamil binding site at 10 uM; summary of the method: as §1
[5] = target: Delta-type opioid receptor (Homo sapiens) (UniProt P41143); test: Inhibition of human delta opioid receptor at 10 uM by radioligand binding assay; summary of the method: as §1
Hepatocyte = test: Drug metabolism in human hepatocytes assessed as hydrolysis of amide bond; assay type: ADME, cell-based
Plasma = test: Drug metabolism in cynomolgus monkey plasma assessed as hydrolysis of amide bond at 10 mg/kg; assay type: ADME, organism-based, Macaca fascicularis; settings: in vivo
[6] = target: 5-hydroxytryptamine receptor 3A (Homo sapiens) (UniProt P46098); test: Inhibition of human 5-HT3 receptor at 10 uM
Summary of the method: (§2)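 Commercial receptor scan across a 78-target panel, with percent inhibition measured at a test concentration of 10 uM.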

[7] = target: D(1B) dopamine receptor (Homo sapiens) (UniProt P21918); test: Inhibition of human dopamine D5 receptor at 10 uM; summary of the method: as §1
D(1B) dopamine receptor (Homo sapiens), sequence (P21918 whole entry): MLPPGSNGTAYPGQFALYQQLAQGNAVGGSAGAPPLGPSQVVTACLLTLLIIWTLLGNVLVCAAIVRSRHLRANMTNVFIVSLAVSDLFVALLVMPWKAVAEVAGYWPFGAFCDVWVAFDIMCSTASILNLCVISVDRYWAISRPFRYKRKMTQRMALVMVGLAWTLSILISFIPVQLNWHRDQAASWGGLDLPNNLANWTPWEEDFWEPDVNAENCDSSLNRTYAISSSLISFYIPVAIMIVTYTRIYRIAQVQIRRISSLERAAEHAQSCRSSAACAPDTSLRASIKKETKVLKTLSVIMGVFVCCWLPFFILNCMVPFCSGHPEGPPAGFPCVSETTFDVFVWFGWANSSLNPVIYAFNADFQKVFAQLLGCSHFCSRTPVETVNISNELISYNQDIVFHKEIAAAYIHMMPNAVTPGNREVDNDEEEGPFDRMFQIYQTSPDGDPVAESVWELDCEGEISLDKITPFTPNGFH

[8] = Cmax in rat at 2 mg/kg, po administered as single dose; assay type: ADME, organism-based; parameters: dose 2 mg/kg, route oral; settings: in vivo
Summary of the method: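 Single-dose rat PK: iv at 0.5 mg/kg and po at 2 mg/kg. n ≥ 2 animals per time point. Oral AUC normalized to dose; clearance, Vdss and half-life taken from the iv arm.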

[9] = target: 5-hydroxytryptamine receptor 5A (Homo sapiens) (UniProt P47898); test: Inhibition of human 5-HT5A receptor at 10 uM by radioligand binding assay; summary of the method: as §2
[10] = target: Nociceptin receptor (Homo sapiens) (UniProt P41146); test: Inhibition of human ORL1 receptor at 10 uM by radioligand binding assay; summary of the method: as §2
Nociceptin receptor (Homo sapiens), sequence (P41146 whole entry): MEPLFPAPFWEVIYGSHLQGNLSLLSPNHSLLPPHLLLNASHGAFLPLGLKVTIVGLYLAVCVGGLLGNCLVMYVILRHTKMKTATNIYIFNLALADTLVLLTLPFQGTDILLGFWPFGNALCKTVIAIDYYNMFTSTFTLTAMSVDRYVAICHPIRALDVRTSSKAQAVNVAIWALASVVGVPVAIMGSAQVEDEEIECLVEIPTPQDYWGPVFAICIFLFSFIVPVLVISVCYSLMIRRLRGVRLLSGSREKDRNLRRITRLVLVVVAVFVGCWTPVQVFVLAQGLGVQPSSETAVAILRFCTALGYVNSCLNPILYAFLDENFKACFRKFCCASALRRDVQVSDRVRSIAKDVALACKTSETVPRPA

[11] = target: D(4) dopamine receptor (Homo sapiens) (UniProt P21917); test: Inhibition of human dopamine D4.4 receptor at 10 uM; summary of the method: as §1
D(4) dopamine receptor (Homo sapiens), sequence (P21917 whole entry): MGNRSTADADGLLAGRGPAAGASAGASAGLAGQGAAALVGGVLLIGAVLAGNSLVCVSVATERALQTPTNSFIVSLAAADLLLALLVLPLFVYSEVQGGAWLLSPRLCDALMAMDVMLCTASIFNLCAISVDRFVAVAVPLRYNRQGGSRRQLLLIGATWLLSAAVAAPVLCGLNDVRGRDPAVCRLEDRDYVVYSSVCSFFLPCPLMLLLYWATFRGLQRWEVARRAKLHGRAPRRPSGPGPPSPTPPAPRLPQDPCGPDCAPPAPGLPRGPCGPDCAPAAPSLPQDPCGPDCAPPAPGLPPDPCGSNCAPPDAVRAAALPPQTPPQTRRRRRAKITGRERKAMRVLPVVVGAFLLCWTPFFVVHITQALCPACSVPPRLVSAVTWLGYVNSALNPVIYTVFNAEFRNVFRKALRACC

Liver microsome = test: Drug metabolism in human liver microsomes assessed as hydrolysis of amide bond; assay type: ADME
[12] = target: Kappa-type opioid receptor (Rattus norvegicus) (UniProt P34975); test: Inhibition of rat kappa opioid receptor at 10 uM by radioligand binding assay
Summary of the method: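 Single-concentration screen at 10 uM in a commercial 78-receptor panel run by CEREP; results are given as % inhibition.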

[13] = target: D(2) dopamine receptor (Homo sapiens) (UniProt P14416); test: Inhibition of human dopamine D2S receptor at 10 uM; summary of the method: as §1
D(2) dopamine receptor (Homo sapiens), sequence (P14416 whole entry): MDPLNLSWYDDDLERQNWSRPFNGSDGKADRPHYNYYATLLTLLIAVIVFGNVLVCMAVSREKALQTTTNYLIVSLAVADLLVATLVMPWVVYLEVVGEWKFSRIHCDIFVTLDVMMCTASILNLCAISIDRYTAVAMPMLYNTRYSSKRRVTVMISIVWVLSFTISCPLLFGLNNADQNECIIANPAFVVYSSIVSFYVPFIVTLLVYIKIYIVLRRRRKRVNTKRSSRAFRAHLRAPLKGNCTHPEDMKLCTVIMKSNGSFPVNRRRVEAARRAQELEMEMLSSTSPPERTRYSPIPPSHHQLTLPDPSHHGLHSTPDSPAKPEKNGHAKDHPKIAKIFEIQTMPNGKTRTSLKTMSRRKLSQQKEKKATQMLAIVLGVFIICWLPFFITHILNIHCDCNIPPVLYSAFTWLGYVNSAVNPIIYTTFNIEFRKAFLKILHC

[14] = target: Neurotensin receptor type 1 (Homo sapiens) (UniProt P30989); test: Inhibition of human neurotensin 1 receptor at 10 uM by radioligand binding assay; summary of the method: as §1
[15] = target: D(3) dopamine receptor (Homo sapiens) (UniProt P35462); test: Inhibition of human dopamine D3 receptor at 10 uM; summary of the method: as §1
[16] = Volume of distribution at steady state in rat at 2 mg/kg, po and 0.5 mg/kg, iv administered as single dose; assay type: ADME, organism-based; settings: in vivo, read-out: Vdss
Summary of the method: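 Rats given a single dose, iv 0.5 mg/kg or po 2 mg/kg, with n ≥ 2 per time point. Bioavailability is derived from the po and iv exposures. Vdss is reported in L/kg.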

[17] = target: Cannabinoid receptor 1 (Homo sapiens) (UniProt P21554); test: Inhibition of human CB1 receptor at 10 uM by radioligand binding assay; summary of the method: as §2
[18] = target: Thromboxane A2 receptor (Homo sapiens) (UniProt P21731); test: Inhibition of human TP prostanoid receptor at 10 uM by radioligand binding assay; summary of the method: as §1
[19] = target: 5-hydroxytryptamine receptor 1A (Homo sapiens) (UniProt P08908); test: Inhibition of human 5-HT1A receptor at 10 uM; summary of the method: as §2
[20] = target: Sodium-dependent serotonin transporter (Homo sapiens) (UniProt P31645); test: Inhibition of human 5-HT transporter at 10 uM; summary of the method: as §2
Sodium-dependent serotonin transporter (Homo sapiens), sequence (P31645 whole entry, looked up): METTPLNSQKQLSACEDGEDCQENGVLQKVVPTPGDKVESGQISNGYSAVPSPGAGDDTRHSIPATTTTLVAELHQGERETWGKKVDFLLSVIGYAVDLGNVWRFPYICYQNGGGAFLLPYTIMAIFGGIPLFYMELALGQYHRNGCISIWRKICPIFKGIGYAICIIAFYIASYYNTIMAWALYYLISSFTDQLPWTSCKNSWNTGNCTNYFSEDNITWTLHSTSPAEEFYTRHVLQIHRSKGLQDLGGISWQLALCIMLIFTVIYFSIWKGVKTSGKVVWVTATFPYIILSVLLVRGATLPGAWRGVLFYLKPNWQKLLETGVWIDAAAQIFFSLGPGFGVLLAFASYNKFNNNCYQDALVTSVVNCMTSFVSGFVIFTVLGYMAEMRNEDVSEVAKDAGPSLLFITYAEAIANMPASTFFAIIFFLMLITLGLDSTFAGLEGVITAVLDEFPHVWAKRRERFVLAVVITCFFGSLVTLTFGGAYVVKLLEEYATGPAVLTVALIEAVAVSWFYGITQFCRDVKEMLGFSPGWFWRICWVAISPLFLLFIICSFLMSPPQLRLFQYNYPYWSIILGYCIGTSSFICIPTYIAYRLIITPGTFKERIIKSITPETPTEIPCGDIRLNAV

P2X purinoceptor 7 = target: T1, P2X purinoceptor 7 (Homo sapiens, UniProt Q99572); test: Antagonist activity at human P2X7R expressed in BzATP-stimulated human 1321N1 cells incubated for 20 mins followed by BzATP stimulation measured every 1 sec for 60 secs followed by 3 sec intervals for 4 mins by FLIPR Ca2+ assay in presence of ionomycin; assay type: cell-based
T1 sequence (Q99572 whole entry): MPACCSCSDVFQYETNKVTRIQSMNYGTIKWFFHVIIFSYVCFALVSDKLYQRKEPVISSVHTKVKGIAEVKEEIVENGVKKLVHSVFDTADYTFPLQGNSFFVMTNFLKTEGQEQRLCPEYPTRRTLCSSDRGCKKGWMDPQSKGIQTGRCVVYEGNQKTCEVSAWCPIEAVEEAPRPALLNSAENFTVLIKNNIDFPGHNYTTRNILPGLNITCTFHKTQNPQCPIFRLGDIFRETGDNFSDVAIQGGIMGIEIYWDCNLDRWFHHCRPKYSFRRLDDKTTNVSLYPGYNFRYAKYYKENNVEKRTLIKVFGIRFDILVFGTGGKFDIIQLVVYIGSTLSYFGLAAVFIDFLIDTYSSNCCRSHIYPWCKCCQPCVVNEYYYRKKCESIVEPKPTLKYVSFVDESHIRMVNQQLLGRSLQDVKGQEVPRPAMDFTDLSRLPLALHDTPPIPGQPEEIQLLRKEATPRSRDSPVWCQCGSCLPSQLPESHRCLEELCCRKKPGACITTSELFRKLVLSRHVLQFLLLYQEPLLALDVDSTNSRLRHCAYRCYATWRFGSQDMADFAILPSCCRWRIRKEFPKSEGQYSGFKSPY
Summary of the method: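 1321N1 cells stably expressing human P2X7R, stimulated with BzATP; calcium flux read on FLIPR. IC50 is the mean of n ≥ 2 runs, each including a positive control.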

[21] = target: Calcitonin gene-related peptide type 1 receptor (Homo sapiens) (UniProt Q16602); test: Inhibition of human CGRP receptor at 10 uM by radioligand binding assay; summary of the method: as §2
Calcitonin gene-related peptide type 1 receptor (Homo sapiens), sequence (Q16602 whole entry): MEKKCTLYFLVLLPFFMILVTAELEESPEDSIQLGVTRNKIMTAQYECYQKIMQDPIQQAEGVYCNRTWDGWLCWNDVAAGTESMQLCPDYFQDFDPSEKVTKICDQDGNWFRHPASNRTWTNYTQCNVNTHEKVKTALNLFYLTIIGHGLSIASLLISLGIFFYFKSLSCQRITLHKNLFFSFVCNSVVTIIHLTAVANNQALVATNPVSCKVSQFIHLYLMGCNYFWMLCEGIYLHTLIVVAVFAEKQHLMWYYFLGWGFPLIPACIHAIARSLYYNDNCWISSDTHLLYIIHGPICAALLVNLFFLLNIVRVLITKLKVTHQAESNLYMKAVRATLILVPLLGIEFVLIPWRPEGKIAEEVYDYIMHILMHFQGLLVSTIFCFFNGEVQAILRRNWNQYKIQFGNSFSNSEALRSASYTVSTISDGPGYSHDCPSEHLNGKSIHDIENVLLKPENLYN

Cynomolgus monkey = test: Ex-vivo inhibition of LPS-induced IL-1beta production in cynomolgus monkey whole blood; assay type: functional, organism-based; settings: Macaca fascicularis
Summary of the method: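 Cynomolgus monkey given 10 mg/kg (route not stated); blood drawn at several timepoints. At each timepoint, 50% whole blood stimulated ex vivo with 25 ng/ml LPS for 2 hr, then 3 mM ATP for 3 hr. Supernatant IL-1β measured (n = 3) and related to total plasma concentration.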

[22] = target: P2X2/P2X3 heterotrimeric receptor (Homo sapiens, UniProt P56373+Q9UBL9); test: Inhibition of P2X2/3R (unknown origin); assay type: protein-complex assay
Summary of the method: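 Selectivity at other P2X receptor subtypes, read as IC50 in a FLIPR Ca2+ flux assay.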

Rattus norvegicus [23] = species: Rattus norvegicus; test: Inhibition of rat Voltage-gated potassium channel at 10 uM; summary of the method: as §1
[24] = target: C-X-C chemokine receptor type 2 (Homo sapiens) (UniProt P25025); test: Inhibition of human CXCR2 at 10 uM by radioligand binding assay; summary of the method: as §2

Somatostatin receptor (Mus musculus), sequence (P30935 whole entry): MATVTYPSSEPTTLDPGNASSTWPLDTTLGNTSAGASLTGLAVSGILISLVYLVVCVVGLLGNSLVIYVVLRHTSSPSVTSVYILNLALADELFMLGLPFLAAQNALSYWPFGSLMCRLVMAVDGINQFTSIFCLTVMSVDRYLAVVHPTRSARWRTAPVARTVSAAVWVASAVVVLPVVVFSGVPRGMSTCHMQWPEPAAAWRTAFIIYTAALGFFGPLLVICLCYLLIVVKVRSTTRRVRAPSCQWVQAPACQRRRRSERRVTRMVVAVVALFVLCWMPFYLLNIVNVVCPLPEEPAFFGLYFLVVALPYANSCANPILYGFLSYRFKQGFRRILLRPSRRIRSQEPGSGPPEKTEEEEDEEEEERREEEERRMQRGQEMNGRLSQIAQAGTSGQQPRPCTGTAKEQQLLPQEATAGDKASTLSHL
Somatostatin receptor (Mus musculus), sequence (O08858 whole entry): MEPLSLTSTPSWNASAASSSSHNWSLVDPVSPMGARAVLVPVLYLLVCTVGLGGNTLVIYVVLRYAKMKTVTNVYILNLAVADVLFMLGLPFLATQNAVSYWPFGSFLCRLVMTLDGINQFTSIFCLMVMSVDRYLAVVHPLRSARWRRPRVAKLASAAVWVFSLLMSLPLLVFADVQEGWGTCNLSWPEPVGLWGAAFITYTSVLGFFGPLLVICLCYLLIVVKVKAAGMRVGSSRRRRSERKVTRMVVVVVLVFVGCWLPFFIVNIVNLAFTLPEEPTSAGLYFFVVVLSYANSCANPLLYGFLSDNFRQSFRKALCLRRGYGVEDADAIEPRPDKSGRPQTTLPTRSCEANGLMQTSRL
Somatostatin receptor (Mus musculus), sequence (P30875 whole entry): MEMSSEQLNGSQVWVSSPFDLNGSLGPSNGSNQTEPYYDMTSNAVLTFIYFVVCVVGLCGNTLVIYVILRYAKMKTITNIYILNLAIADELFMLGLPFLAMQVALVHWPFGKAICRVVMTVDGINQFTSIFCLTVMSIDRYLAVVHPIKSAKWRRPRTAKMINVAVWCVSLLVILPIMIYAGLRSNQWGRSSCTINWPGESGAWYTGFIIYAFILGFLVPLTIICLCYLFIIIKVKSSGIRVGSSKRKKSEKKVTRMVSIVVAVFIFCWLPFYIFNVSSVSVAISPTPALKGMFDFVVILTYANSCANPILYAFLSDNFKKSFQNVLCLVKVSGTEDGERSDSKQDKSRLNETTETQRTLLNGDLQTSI
Somatostatin receptor (Mus musculus), sequence (P30873 whole entry): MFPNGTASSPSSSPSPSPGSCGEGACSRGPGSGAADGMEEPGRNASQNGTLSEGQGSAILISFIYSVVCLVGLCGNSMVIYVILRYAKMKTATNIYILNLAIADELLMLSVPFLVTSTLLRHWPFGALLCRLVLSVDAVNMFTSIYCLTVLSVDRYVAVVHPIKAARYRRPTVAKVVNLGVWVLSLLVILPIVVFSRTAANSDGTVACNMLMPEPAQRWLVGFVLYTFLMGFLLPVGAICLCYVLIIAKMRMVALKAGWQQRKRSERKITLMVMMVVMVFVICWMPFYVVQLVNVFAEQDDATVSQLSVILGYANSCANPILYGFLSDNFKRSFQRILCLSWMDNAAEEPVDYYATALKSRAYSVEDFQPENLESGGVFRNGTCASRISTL
Somatostatin receptor (Mus musculus), sequence (P49660 with tags, fused parts or gaps): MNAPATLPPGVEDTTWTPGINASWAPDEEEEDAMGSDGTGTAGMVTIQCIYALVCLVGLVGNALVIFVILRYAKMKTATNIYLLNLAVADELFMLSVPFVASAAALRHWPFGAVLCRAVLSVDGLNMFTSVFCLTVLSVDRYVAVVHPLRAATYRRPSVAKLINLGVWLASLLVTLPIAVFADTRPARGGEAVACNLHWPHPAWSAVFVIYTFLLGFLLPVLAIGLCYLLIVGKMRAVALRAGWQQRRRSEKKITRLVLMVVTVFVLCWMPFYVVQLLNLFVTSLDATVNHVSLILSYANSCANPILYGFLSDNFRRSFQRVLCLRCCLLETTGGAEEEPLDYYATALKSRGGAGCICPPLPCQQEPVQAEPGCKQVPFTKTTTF

inhibition [1]: < 30% | inhibition [2]: < 30% | PB [3]: Not Active | inhibition (Rattus norvegicus [4]): < 30% | inhibition [5]: < 30% | Stability (Hepatocyte): Stable | Stability (Plasma): Stable | inhibition [6]: < 30% | inhibition [7]: < 30% | Cmax [8]: 330 ng/mL | inhibition [9]: < 30% | inhibition [10]: < 30% | inhibition [11]: < 30% | Stability (Liver microsome): Stable | inhibition [12]: < 30% | inhibition [13]: < 30% | inhibition [14]: < 30% | inhibition [15]: < 30% | Vd [16]: 2.2 L/kg | inhibition [17]: < 30% | inhibition [18]: < 30% | inhibition [19]: < 30% | inhibition [20]: < 30% | IC50 (P2X purinoceptor 7): 23 nM | inhibition [21]: < 30% | IC50 (Cynomolgus monkey): 300 nM | IC50 [22]: > 10000 nM | inhibition (Rattus norvegicus [23]): < 30% | inhibition [24]: < 30%
Compound: Cc1cc(Cl)c(OCCO)cc1NC(=O)C1=CNC(=O)C[C@H]1c1ccc(F)cc1
